Results as given in publication PMC5469400 (Drug Metabolism and Disposition, 2017).

Key:
[1] = tested on: primary human hepatocyte and Kupffer cell cocultures; experiment: LDH release in the LiverChip; assay type: cell-based
Summary of the method: (§1)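 Cryopreserved primary human hepatocytes and Kupffer cells (10:1, 600,000 cells/well) were cocultured in perfused LiverChip scaffolds (1.0 µl/s), with hydrocortisone-containing (100 nM) WEM from day 3. Test compound in DMSO (0.5% v/v final) was given from day 5 and redosed at each 48-hour medium change, ±LPS 1 µg/ml. Medium was sampled 48 hours after each dose for albumin (ELISA) and LDH activity; n = 3, S.D.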

[2] = tested on: proteins in hepatocyte-Kupffer cell coculture medium; experiment: Shotgun proteomics of secreted proteins, spectral counting; assay type: cell-based, human; settings: 440 μM DCF
Summary of the method: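 Perfused hepatocyte–Kupffer cell coculture medium was collected from control and 440 μM test compound cultures on days 5 and 7 and depleted of albumin. Proteins were taken up in 8 M urea/50 mM ABC with ProteaseMAX, reduced with DTT (56°C, 30 min) and alkylated with IAA (30 min, room temperature, dark). Fractions were cleaned on C18, analysed by shotgun LC-MS/MS and quantified by spectral counting.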

[3] = cited from earlier work
[4] = DCF clearance / PK in the LiverChip, one-compartment model; assay type: in vitro ADME; settings: human
[5] = tested on: bile acid production in 3D liver coculture; experiment: Bile acids in culture medium by LC-MS; assay type: cell-based, human; settings: for level of GCA after 48 h / level of cholic acid after 48 h / level of glycochenodeoxycholic acid 3-glucuronide after 48 h / level of glycochenodeoxycholic acid after 48 h / level of taurocholic acid after 48 h: 0 μM DCF = 100, relative EIC
Summary of the method: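 Perfused LiverChip cocultures of cryopreserved primary human hepatocytes and Kupffer cells (10:1, 600,000 cells/well) in WEM with 100 nM hydrocortisone. Test compound in DMSO (0.5% v/v final) or LPS 1 µg/ml added from day 5, refreshed at 48 h medium changes. d5-GCA internal standard added before extraction. Bile acids in medium at 48 h by accurate MS peak area (EIC%) relative to vehicle = 100. Mean of two technical replicates.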

[6] = wells in the absence of cells, concentration monitored over 24 hours
[7] = tested on: primary human hepatocyte and Kupffer cell cocultures; experiment: Albumin secretion; assay type: cell-based; settings: high DCF concentrations (>50×), measured 48 hours after each dose
Summary of the method: as §1

[8] = tested on: coculture of hepatocytes and Kupffer cells (10:1); experiment: Extrapolation of in vitro DCF clearance to predicted hepatic clearance; assay type: in vitro ADME, human
[9] = tested on: acute phase proteins (APPs); experiment: iTRAQ 8plex quantitation of acute phase proteins in conditioned medium; assay type: cell-based, human; settings: day 7; normalized to untreated control; drug 440 μM DCF, LPS 1 µg/ml
Summary of the method: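 Day 7 conditioned medium from perfused human hepatocyte–Kupffer cell cocultures treated with test compound (440 μM), LPS (1 µg/ml) or both. Albumin depleted; 100 μg protein reduced (2 mM TCEP, 37°C, 30 min), blocked (10 mM MMTS, 1 h) and trypsin-digested (1:40 w/w, 37°C overnight). Peptides iTRAQ-8plex labelled (3 h, RT), then C18-cleaned. Values are ln2 ratios versus untreated control (combined treatment versus LPS).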

[10] = tested on: primary hepatocyte–Kupffer cell cocultures; experiment: WST-1 cell viability in the LiverChip, repeat dosing; assay type: cell-based; settings: Homo sapiens, read-out: IC50 (cell viability, WST-1)
Summary of the method: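 Perfused LiverChip cocultures of cryopreserved primary human hepatocytes and Kupffer cells (10:1, 600,000 cells/well; post-thaw viability >85%). Test compound in DMSO (0.5% v/v final) dosed from day 5. Medium and fresh compound replaced every 48 h. Viability measured by WST-1; mean of two replicates.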

With `O=C(O)Cc1ccccc1Nc1c(Cl)cccc1Cl` [DCF, diclofenac] the LDH release ([1]; high DCF concentrations (>50×), measured 48 hours after each dose) was “became more pronounced after the second dose”, the “number of proteins different between control and DCF-treated samples” value ([2]; day 5) was 13 proteins and the “number of additional proteins elevated, not identified in the control” value ([2]; day 7) was 68 proteins. For the same compound, the “in vivo plasma clearance” value ([3]; human, ref http://www.capkr.man.ac.uk) was 3.8 ml/min per kilogram, the Cmax ([3]; recommended dose of DCF in humans) was 4.4 µM and the half-life at 4.4 µM [4] was 14.6 h. For the same compound, the “DCF-induced toxicity as assessed by suppression of GCA production” value ([5]; 0, 44, 110, 220 and 440 µM DCF) was “continuous dose-response relationship”, the “level of GCA after 48 h” value ([5]; 110 μM DCF) was 57% and the “level of cholic acid after 48 h” value ([5]; 110 μM DCF) was 66%. The “level of glycochenodeoxycholic acid 3-glucuronide after 48 h” value ([5]; 110 μM DCF) was 69%, the “level of glycochenodeoxycholic acid after 48 h” value ([5]; 110 μM DCF) was 50% and the “level of taurocholic acid after 48 h” value ([5]; 110 μM DCF) was 77%. The “level of GCA after 48 h” value ([5]; 440 μM DCF) was 2%, the “level of cholic acid after 48 h” value ([5]; 440 μM DCF) was 12% and the “level of glycochenodeoxycholic acid 3-glucuronide after 48 h” value ([5]; 440 μM DCF) was 14%. The “level of glycochenodeoxycholic acid after 48 h” value ([5]; 440 μM DCF) was 15%, the “level of taurocholic acid after 48 h” value ([5]; 440 μM DCF) was 10% and the “binding to the LiverChip components” value [6] was “no detectable binding”. The albumin secretion [7] was “declined after a single dose”, the “underprediction of predicted CLh versus in vivo plasma clearance” value [8] was under 7 fold and the “ln2 iTRAQ value, Haptoglobin” value [9] was 0.5. The “ln2 iTRAQ value, α1 antiproteinase” value [9] was 1.0, the “ln2 iTRAQ value, α2 macroglobulin” value [9] was −1.0 and the IC50 [10] was 227 µM.

With lipopolysaccharide [LPS] the “effect of LPS codosing on toxicity profile of DCF” value ([1]; gross markers of functionality and cell death, LPS 1 µg/ml) was “does not significantly change the toxicity profile”, the “effect of LPS together with DCF on drug toxicity (bile acid production)” value ([5]; LPS alone, DCF, LPS plus DCF) was “synergistic effect” and the “ln2 iTRAQ value, Amyloid β A4 protein isoform b” value [9] was −1.7. The “ln2 iTRAQ value, Angiotensinogen” value [9] was 3.7, the “ln2 iTRAQ value, Ceruloplasmin” value [9] was 3.8 and the “ln2 iTRAQ value, Complement component C3” value [9] was 5.1. The “ln2 iTRAQ value, Haptoglobin” value [9] was 3.8, the “ln2 iTRAQ value, Hypothetical protein” value [9] was 3.9 and the “ln2 iTRAQ value, Leucine-rich α2-glycoprotein” value [9] was 2.8. The “ln2 iTRAQ value, Liver carboxylesterase 1 isoform a” value [9] was 2.4, the “ln2 iTRAQ value, Retinol binding protein 4” value [9] was 5.0 and the “ln2 iTRAQ value, Serum albumin” value [9] was 3.9. For the same compound, the “ln2 iTRAQ value, Transferrin” value [9] was 3.0, the “ln2 iTRAQ value, Transthyretin” value [9] was 1.3 and the “ln2 iTRAQ value, Vitamin D binding protein” value [9] was 2.1. The “ln2 iTRAQ value, α1-acid glycoprotein 1” value [9] was 7.0, the “ln2 iTRAQ value, α1-acid glycoprotein 2” value [9] was 5.0 and the “ln2 iTRAQ value, α1-antitrypsin” value [9] was 4.2. For the same compound, the “ln2 iTRAQ value, α1 antiproteinase” value [9] was 4.2 and the “ln2 iTRAQ value, α2-HS glycoprotein” value [9] was 1.5.
